# Columns and labels:
# [1] = species on record: Mus musculus; assay: Anti-tetrabenazine (TBZ) activity, ability to prevent TBZ-induced ptosis in mice; assay type: functional
# Procedure, shortened: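 Mice; compound given by an unstated route some hours before tetrabenazine (the time is truncated). Five animals per dose, with at least three to five doses. Ptosis scored 75-120 min after tetrabenazine injection on the Rubin scale (eyes closed = 100).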
# [2] = species on record: Rattus norvegicus; assay: cells; assay type: functional, organism-based, Synaptosomes; conditions: Brain, 3 h
# [3] = species on record: Rattus norvegicus; assay: In vitro inhibition of norepinephrine uptake in rat brain synaptosomes using [3H]NE; assay type: functional, organism-based
Structure (SMILES),IC50 [2],IC50 [3],ED50 [1]
Cl.Clc1cc2c(s1)CNCC2c1ccc(Br)cc1 (configuration not stated),> 10000 nM,3600 nM,> 40 mg/kg
CCC1(c2ccc(Br)cc2)CN(C)Cc2sc(C)cc21 (configuration not stated),> 10000 nM,> 10000 nM,> 40 mg/kg
CCCc1cc2c(s1)CN(C)CC2c1ccc(F)cc1.Cl (configuration not stated),780 nM,1100 nM,13 mg/kg
CC(=O)Nc1cc2c(s1)CN(C)CC2c1ccc(Cl)cc1.Cl (configuration not stated),600 nM,570 nM,35 mg/kg
Cc1cc2c(s1)CN(C)CC2c1c(Cl)cccc1Cl.Cl (configuration not stated),> 10000 nM,> 10000 nM,> 40 mg/kg
Cc1ccc(C2CN(C)Cc3sc(Cl)cc32)cc1.Cl (configuration not stated),> 10000 nM,900 nM,5.9 mg/kg
Cc1cc2c(s1)CN(C)CC2c1cccc(C(F)(F)F)c1.Cl (configuration not stated),> 10000 nM,3400 nM,> 40 mg/kg
CCCCN1Cc2sccc2C(c2ccc(Cl)cc2)C1.Cl (configuration not stated),> 10000 nM,> 10000 nM,> 40 mg/kg
Cc1cc2c(s1)CN(C)CC2c1ccccc1.Cl (configuration not stated),8000 nM,560 nM,8.4 mg/kg
CN1Cc2sc(Cl)cc2C(c2ccc(Cl)cc2)C1.Cl (configuration not stated),5400 nM,1600 nM,2.2 mg/kg
COc1ccc(C2CN(C)Cc3sc(C)cc32)cc1.Cl (configuration not stated),500 nM,400 nM,7.1 mg/kg
CN1Cc2sccc2C(c2ccc(Cl)cc2Cl)C1.Cl (configuration not stated),3000 nM,> 10000 nM,> 40 mg/kg
Cc1cc2c(s1)CN(C)CC2(C)c1ccc(Br)cc1 (configuration not stated),3100 nM,3400 nM,40 mg/kg
COc1ccc(C2CN(C)Cc3sccc32)cc1OC.Cl (configuration not stated),300 nM,> 10000 nM,> 40 mg/kg
CN1Cc2sc([N+](=O)[O-])cc2C(c2ccc(Cl)cc2)C1 (configuration not stated),3350 nM,800 nM,> 40 mg/kg
CN1Cc2sc(Cl)cc2C(c2ccccc2)C1.Cl (configuration not stated),> 10000 nM,1400 nM,> 40 mg/kg
CCc1cc2c(s1)CN(CC)CC2c1ccc(C)cc1.Cl (configuration not stated),1800 nM,270 nM,> 40 mg/kg
CN1Cc2c(N)cccc2C(c2ccccc2)C1 (configuration not stated) [NOMIFENSINE],,,1.7 mg/kg
Cl.c1ccc(C2CNCc3sccc32)cc1 (configuration not stated),> 10000 nM,3000 nM,> 40 mg/kg
CN(C)CCCN1c2ccccc2CCc2ccccc21 [IMIPRAMINE],230 nM,5000 nM,2.3 mg/kg
Cc1ccc(C2CN(C)Cc3sc(CO)cc32)cc1.Cl (configuration not stated),1200 nM,50 nM,0.7 mg/kg
Cc1cc2c(s1)CNCC2c1ccc(Br)cc1.Cl (configuration not stated),1800 nM,760 nM,> 40 mg/kg
Cc1cc2c(s1)CN(C)CC2c1ccc(C(F)(F)F)cc1.Cl (configuration not stated),2050 nM,7800 nM,> 40 mg/kg
Oc1cccc(C2CNCc3sc(Cl)cc32)c1 (configuration not stated),> 10000 nM,3200 nM,> 40 mg/kg
Cc1cc2c(s1)CN(C)CC2c1ccc(O)cc1.Cl (configuration not stated),460 nM,250 nM,10 mg/kg

# More lines, main results first:
IC50 [2],IC50 [3],Structure (SMILES),ED50 [1]
> 10000 nM,7800 nM,Cc1sc2c(c1Br)C(c1ccc(Br)cc1)CN(C)C2.Cl (configuration not stated),> 40 mg/kg
9000 nM,640 nM,Cc1ccc(C2CN(C)Cc3sc(Br)cc32)cc1.Cl (configuration not stated),7.4 mg/kg
200 nM,370 nM,COCc1cc2c(s1)CN(C)CC2c1ccc(Br)cc1 (configuration not stated),1.7 mg/kg
90 nM,130 nM,CN1Cc2sc(N)cc2C(c2ccc(Br)cc2)C1 (configuration not stated),7.4 mg/kg
540 nM,500 nM,Cc1cc2c(s1)CN(C)CC2c1ccc(Br)cc1.Cl (configuration not stated),2.6 mg/kg
4100 nM,1600 nM,CN1Cc2sc(Br)cc2C(c2ccc(Br)cc2)C1 (configuration not stated),0.8 mg/kg
> 10000 nM,2300 nM,CN1Cc2sc(Br)cc2C(c2ccccc2)C1.Cl (configuration not stated),6 mg/kg
3500 nM,1000 nM,CN1Cc2sc(Cl)cc2C(c2ccc(Br)cc2)C1.Cl (configuration not stated),6.5 mg/kg
210 nM,180 nM,CN1Cc2sc(N)cc2C(c2ccc(Cl)cc2)C1 (configuration not stated),> 40 mg/kg
5700 nM,1740 nM,CN1Cc2sc(C(C)(C)C)cc2C(c2ccc(Br)cc2)C1.Cl (configuration not stated),7 mg/kg
2450 nM,450 nM,CN1Cc2sc([N+](=O)[O-])cc2C(c2ccc(Br)cc2)C1.Cl (configuration not stated),3.6 mg/kg
860 nM,990 nM,CCCc1cc2c(s1)CN(C)CC2c1ccc(Br)cc1.Cl (configuration not stated),40 mg/kg
3550 nM,190 nM,Cc1cc2c(s1)CN(C)CC2c1ccc(Cl)cc1.Cl (configuration not stated),> 40 mg/kg
